In brackets after ≈: the same amount, converted by molar mass.
Tests used:
Saccharomyces cerevisiae = test: Antifungal activity against Saccharomyces cerevisiae after 24 hrs by two-fold serial dilution method; assay type: functional
How it was run: (§1)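 Spore suspension in sterile distilled water from one-day-old cultures on Sabouraud agar, final 1–5 × 10³ spore mL⁻¹. Compound stocks diluted in sterile RPMI 1640 as two-fold serial dilutions in microdilution plates. MIC is the lowest concentration completely inhibiting growth. Growth monitored visually and spectrophotometrically, in triplicate.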

Salmonella typhi = test: Antibacterial activity against Bacillus typhi after 24 hrs by two-fold serial dilution method; assay type: functional, Salmonella enterica subsp. enterica serovar Typhi; conditions: Salmonella enterica
How it was run: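 Two-fold serial dilution in 96-well plates following NCCLS; compounds dissolved in DMSO as stocks, then diluted in Mueller-Hinton broth; bacterial suspension adjusted with sterile saline to 1 × 10⁵ CFU; MIC taken as lowest concentration completely inhibiting growth, monitored visually and spectrophotometrically; DMSO-plus-inoculum well as solvent control; triplicate.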

Bacillus = test: Antibacterial activity against Bacillus proteus ATCC 13315 after 24 hrs by two-fold serial dilution method; assay type: functional; conditions: ATCC 13315, 24 h
How it was run: (§2)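 MIC taken as the lowest concentration giving complete growth inhibition, by standard two-fold serial dilution in 96-well plates following NCCLS. Stocks in DMSO, diluted in Mueller–Hinton broth. Inoculum adjusted with sterile saline to 1 × 10⁵ CFU. DMSO with inoculum and no drug served as solvent control. Growth read visually and spectrophotometrically, in triplicate.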

Staphylococcus aureus [1] = test: Antibacterial activity against Staphylococcus aureus ATCC 6538 after 24 hrs by two-fold serial dilution method; assay type: functional; conditions: ATCC 6538, 24 h
Cyberlindnera jadinii = test: Antifungal activity against Candida utilis after 24 hrs by two-fold serial dilution method; assay type: functional; conditions: Williopsis jadinii; how it was run: as §1
Micrococcus luteus = test: Antibacterial activity against Micrococcus luteus ATCC 4698 after 24 hrs by two-fold serial dilution method; assay type: functional; conditions: ATCC 4698, 24 h; how it was run: as §2
Escherichia coli = test: Antibacterial activity against Escherichia coli JM109 after 24 hrs by two-fold serial dilution method; assay type: functional; conditions: JM109, 24 h
Candida = test: Antifungal activity against Candida mycoderma after 24 hrs by two-fold serial dilution method; assay type: functional; how it was run: as §1
Candida albicans = test: Antifungal activity against Candida albicans ATCC 76615 after 24 hrs by two-fold serial dilution method; assay type: functional; conditions: ATCC 76615, 24 h; how it was run: as §1
Pseudomonas aeruginosa = test: Antibacterial activity against Pseudomonas aeruginosa ATCC 27853 after 24 hrs by two-fold serial dilution method; assay type: functional; conditions: ATCC 27853, 24 h; how it was run: as §2
Bacillus subtilis = test: Antibacterial activity against Bacillus subtilis ATCC 21216 after 24 hrs by two-fold serial dilution method; assay type: functional; conditions: ATCC 21216, 24 h; how it was run: as §2
Staphylococcus aureus [2] = test: Antibacterial activity against methicillin-resistant Staphylococcus aureus N315 after 24 hrs by two-fold serial dilution method; assay type: functional; conditions: N315, 24 h
Aspergillus flavus = test: Antifungal activity against Aspergillus flavus after 24 hrs by two-fold serial dilution method; assay type: functional; how it was run: as §1

Row | Structure (SMILES) | MIC (Saccharomyces cerevisiae) [µg/mL] | MIC (Salmonella typhi) [µg/mL] | MIC (Bacillus) [µg/mL] | MIC (Staphylococcus aureus [1]) [µg/mL] | MIC (Cyberlindnera jadinii) [µg/mL] | MIC (Micrococcus luteus) [µg/mL] | MIC (Escherichia coli) [µg/mL] | MIC (Candida) [µg/mL] | MIC (Candida albicans) [µg/mL] | MIC (Pseudomonas aeruginosa) [µg/mL] | MIC (Bacillus subtilis) [µg/mL] | MIC (Staphylococcus aureus [2]) [µg/mL] | MIC (Aspergillus flavus) [µg/mL]
1 | Cc1ccc(N(Cc2nc3ccccc3[nH]2)Cc2ccccc2Cl)cc1 | 64 (≈ 177 µM) | 64 (≈ 177 µM) | 32 (≈ 88.4 µM) | 64 (≈ 177 µM) | 32 (≈ 88.4 µM) | 128 (≈ 354 µM) | 32 (≈ 88.4 µM) | 32 (≈ 88.4 µM) | 32 (≈ 88.4 µM) | 32 (≈ 88.4 µM) | 64 (≈ 177 µM) | 128 (≈ 354 µM) | 32 (≈ 88.4 µM)
2 | Cc1ccc(N(Cc2cccc(Cl)c2)Cc2nc3ccccc3[nH]2)cc1 | 64 (≈ 177 µM) | 16 (≈ 44.2 µM) | 128 (≈ 354 µM) | 32 (≈ 88.4 µM) | 32 (≈ 88.4 µM) | 128 (≈ 354 µM) | 32 (≈ 88.4 µM) | 32 (≈ 88.4 µM) | 32 (≈ 88.4 µM) | 32 (≈ 88.4 µM) | 64 (≈ 177 µM) | 128 (≈ 354 µM) | 64 (≈ 177 µM)
3 | Cc1ccc(N(Cc2ccc(Cl)cc2)Cc2nc3ccccc3[nH]2)cc1 | 128 (≈ 354 µM) | 64 (≈ 177 µM) | 32 (≈ 88.4 µM) | 32 (≈ 88.4 µM) | 64 (≈ 177 µM) | 128 (≈ 354 µM) | 32 (≈ 88.4 µM) | 32 (≈ 88.4 µM) | 64 (≈ 177 µM) | 64 (≈ 177 µM) | 64 (≈ 177 µM) | 64 (≈ 177 µM) | 128 (≈ 354 µM)
4 | Cc1ccc(N(Cc2ccc([N+](=O)[O-])cc2)Cc2nc3ccccc3[nH]2)cc1 | 64 (≈ 172 µM) | 64 (≈ 172 µM) | 64 (≈ 172 µM) | 32 (≈ 85.9 µM) | 64 (≈ 172 µM) | 128 (≈ 344 µM) | 64 (≈ 172 µM) | 64 (≈ 172 µM) | 128 (≈ 344 µM) | 64 (≈ 172 µM) | 64 (≈ 172 µM) | 256 (≈ 687 µM) | 128 (≈ 344 µM)
5 | Cc1ccc(N(Cc2nc3ccccc3[nH]2)Cc2ccc(F)cc2F)cc1 | 64 (≈ 176 µM) | 32 (≈ 88.1 µM) | 64 (≈ 176 µM) | 16 (≈ 44 µM) | 32 (≈ 88.1 µM) | 64 (≈ 176 µM) | 128 (≈ 352 µM) | 32 (≈ 88.1 µM) | 32 (≈ 88.1 µM) | 32 (≈ 88.1 µM) | 32 (≈ 88.1 µM) | 16 (≈ 44 µM) | 32 (≈ 88.1 µM)
6 | Cc1ccc(N(Cc2nc3ccccc3[nH]2)Cc2ccc(Cl)cc2Cl)cc1 | 64 (≈ 161 µM) | 64 (≈ 161 µM) | 32 (≈ 80.7 µM) | 64 (≈ 161 µM) | 64 (≈ 161 µM) | 128 (≈ 323 µM) | 32 (≈ 80.7 µM) | 128 (≈ 323 µM) | 64 (≈ 161 µM) | 64 (≈ 161 µM) | 32 (≈ 80.7 µM) | 64 (≈ 161 µM) | 128 (≈ 323 µM)
7 | Cc1ccc(N(Cc2ccc(Cl)c(Cl)c2)Cc2nc3ccccc3[nH]2)cc1 | 128 (≈ 323 µM) | 64 (≈ 161 µM) | 128 (≈ 323 µM) | 32 (≈ 80.7 µM) | 64 (≈ 161 µM) | 64 (≈ 161 µM) | 64 (≈ 161 µM) | 128 (≈ 323 µM) | 128 (≈ 323 µM) | 128 (≈ 323 µM) | 128 (≈ 323 µM) | 64 (≈ 161 µM) | 128 (≈ 323 µM)
8 | Fc1ccc(N(Cc2nc3ccccc3[nH]2)Cc2ccc(Cl)cc2Cl)c(F)c1 | 32 (≈ 76.5 µM) | 128 (≈ 306 µM) | 32 (≈ 76.5 µM) | 64 (≈ 153 µM) | 32 (≈ 76.5 µM) | 64 (≈ 153 µM) | 32 (≈ 76.5 µM) | 64 (≈ 153 µM) | 128 (≈ 306 µM) | 64 (≈ 153 µM) | 64 (≈ 153 µM) | 128 (≈ 306 µM) | 64 (≈ 153 µM)
9 | CCCCCCCCN(Cc1nc2ccccc2[nH]1)c1ccc(C)cc1.Cl.Cl | 64 | 64 | 64 | 64 | 64 | 64 | 128 | 128 | 64 | 128 | 128 | 128 | 128
10 | O=C(N[C@H](CO)[C@H](O)c1ccc([N+](=O)[O-])cc1)C(Cl)Cl [CHLORAMPHENICOL] |  | 32 (≈ 99 µM) | 32 (≈ 99 µM) | 8 (≈ 24.8 µM) |  | 8 (≈ 24.8 µM) |  |  |  |  | 32 (≈ 99 µM) |  | 
11 | OC(Cn1cncn1)(Cn1cncn1)c1ccc(F)cc1F [FLUCONAZOLE] | 16 (≈ 52.2 µM) |  |  |  | 8 (≈ 26.1 µM) |  |  | 4 (≈ 13.1 µM) | 1 (≈ 3.27 µM) |  |  |  | 256 (≈ 836 µM)
12 | CCn1cc(C(=O)O)c(=O)c2cc(F)c(N3CCNCC3)cc21 [NORFLOXACIN] |  | 1 (≈ 3.13 µM) | 4 (≈ 12.5 µM) | 8 (≈ 25.1 µM) |  | 1 (≈ 3.13 µM) | 1 (≈ 3.13 µM) |  |  | 1 (≈ 3.13 µM) | 2 (≈ 6.26 µM) | 1 (≈ 3.13 µM) | 

Reference: ChEMBL document CHEMBL2390927, “Design, synthesis and antimicrobial evaluation of novel benzimidazole type of Fluconazole analogues and their synergistic effects with Chloromycin, Norfloxacin and Fluconazole” (2013)
